Assay results from ChEMBL document CHEMBL1134656, “Synthesis and antitumor activity of conjugates of muramyldipeptide, normuramyldipeptide, and desmuramylpeptides with acridine/acridone derivatives” (2001).

Tests used:
[1] = Half-lethal concentration against COLO,HCC2998,HCT116,SK-MEL-2 cell lines.; type: functional, Homo sapiens
Outline: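 NCI in vitro human tumor cell line screen. After a 24 h drug-free incubation, compounds were added at five 10-fold dilutions, with a maximum of 10^-4 M (test range 10^-4 to 10^-8 M). Cells were exposed for 2 days. Growth was read from the change in protein-stain optical density, and the half-lethal concentration (LC50) was derived for each cell line.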

[2] = test system: Panel (Carcinoma cell lines); test: sc score: subcutaneous implants. measured as in vivo hollow fiber assay in minimum of 12 human cancer cell lines; type: functional
[3] = test system: Panel (Carcinoma cell lines); test: ip score (intraperitoneal implants) measured as in vivo hollow fiber assay in minimum of 12 human cancer cell lines; type: functional
Cancer cell lines = test: Cell kill activity against cancer cell lines; No; type: functional, cell-based; conditions: Homo sapiens

CC(=O)N[C@@H]1[C@H](OCc2ccccc2)O[C@@H](COC(=O)CCCCCNc2ccc([N+](=O)[O-])c3nc4ccc(O)cc4c(O)c23)[C@@H](O)[C@@H]1OC(C)C(=O)N[C@@H](C)C(=O)N[C@H](CCC(N)=O)C(=O)OCc1ccccc1 (stereo partly specified)
MID log LC50 [1]: -4.23 M

CC(=O)N[C@@H]1[C@H](OCc2ccccc2)O[C@@H](CO)[C@@H](O)[C@@H]1OCC(=O)N[C@@H](C)C(=O)N[C@H](CCC(=O)NCCCCNc1c2ccccc2nc2cccc([N+](=O)[O-])c12)C(N)=O
Subcut score [2]: 2
MID log LC50 [1]: -4.26 M
Ip score [3]: 4

CC(=O)N[C@@H]1[C@H](OCc2ccccc2)O[C@@H](CO)[C@@H](O)[C@@H]1OCC(=O)N[C@@H](C)C(=O)N[C@H](CCC(=O)NCCCCCNc1c2ccccc2nc2cccc([N+](=O)[O-])c12)C(N)=O
Subcut score [2]: 8
MID log LC50 [1]: -5.82 M
Ip score [3]: 16

CC(=O)N[C@@H]1[C@H](OCc2ccccc2)O[C@@H](CO)[C@@H](O)[C@@H]1OC(C)C(=O)N[C@@H](C)C(=O)N[C@H](CCC(=O)NCCNCCNc1c2ccccc2nc2cccc([N+](=O)[O-])c12)C(N)=O (stereo partly specified)
Subcut score [2]: 4
MID log LC50 [1]: -4.56 M
Ip score [3]: 2
cell kill activity (Cancer cell lines): No cell kill activity

CC(=O)N[C@@H]1[C@H](OCc2ccccc2)O[C@@H](COC(=O)CCNc2c3ccccc3nc3cccc([N+](=O)[O-])c23)[C@@H](O)[C@@H]1OC(C)C(=O)N[C@@H](C)C(=O)N[C@H](CCC(N)=O)C(=O)OCc1ccccc1 (stereo partly specified)
MID log LC50 [1]: -4.42 M

CC(=O)N[C@@H]1[C@H](OCc2ccccc2)O[C@@H](CO)[C@@H](O)[C@@H]1OCC(=O)N1CCC[C@H]1C(=O)N[C@H](CCC(=O)NCCCCCNc1c2ccccc2nc2cccc([N+](=O)[O-])c12)C(N)=O
Subcut score [2]: 0
MID log LC50 [1]: -5.51 M
Ip score [3]: 14

COC(=O)[C@@H](CCC(N)=O)NC(=O)[C@@H](NC(=O)C(C)O[C@H]1[C@H](O)[C@H](COC(=O)CCCCCCCCCCNC(=O)c2ccc([N+](=O)[O-])c3c(O)c4ccccc4nc23)O[C@@H](OCc2ccccc2)[C@H]1NC(C)=O)C(C)C (stereo partly specified)
MID log LC50 [1]: -4.25 M

CC(=O)N[C@@H]1[C@H](OCc2ccccc2)O[C@@H](CO)[C@@H](O)[C@@H]1OCC(=O)N[C@@H](C)C(=O)N[C@H](CCC(=O)NCCCNc1c2ccccc2nc2cccc([N+](=O)[O-])c12)C(N)=O
Subcut score [2]: 2
MID log LC50 [1]: -4.97 M
Ip score [3]: 2
cell kill activity (Cancer cell lines): No cell kill activity

CC(=O)N[C@@H]1[C@H](OCc2ccccc2)O[C@@H](CO)[C@@H](O)[C@@H]1OC(C)C(=O)N[C@H](C(=O)N[C@H](CCC(=O)NCCCCNc1c2ccccc2nc2cccc([N+](=O)[O-])c12)C(N)=O)C(C)C (stereo partly specified)
Subcut score [2]: 2
MID log LC50 [1]: -4.17 M
Ip score [3]: 32

CC(=O)N[C@@H]1[C@H](OCc2ccccc2)O[C@@H](CO)[C@@H](O)[C@@H]1OC(C)C(=O)N[C@@H](C)C(=O)N[C@H](CCC(=O)NCCCCNc1c2ccccc2nc2cccc([N+](=O)[O-])c12)C(N)=O (stereo partly specified)
Subcut score [2]: 12
MID log LC50 [1]: -5.49 M
Ip score [3]: 4
